For orientation: pKi means the Ki on a negative log10 scale, so that one unit is a factor of ten.

Drawing on ChEMBL document CHEMBL3352336, “Discovery libraries targeting the major enzyme classes: the serine hydrolases” (Bioorg Med Chem Lett, 2014), this text covers Retention_time and Ki for 72 molecules.

Data set [1] in a line: Retention time of the compound. The data set is classed as physicochemical.
The target of data set [2] is T1, Fatty-acid amide hydrolase 1 (Rattus norvegicus, UniProt P97612).
T1 sequence (P97612 whole entry): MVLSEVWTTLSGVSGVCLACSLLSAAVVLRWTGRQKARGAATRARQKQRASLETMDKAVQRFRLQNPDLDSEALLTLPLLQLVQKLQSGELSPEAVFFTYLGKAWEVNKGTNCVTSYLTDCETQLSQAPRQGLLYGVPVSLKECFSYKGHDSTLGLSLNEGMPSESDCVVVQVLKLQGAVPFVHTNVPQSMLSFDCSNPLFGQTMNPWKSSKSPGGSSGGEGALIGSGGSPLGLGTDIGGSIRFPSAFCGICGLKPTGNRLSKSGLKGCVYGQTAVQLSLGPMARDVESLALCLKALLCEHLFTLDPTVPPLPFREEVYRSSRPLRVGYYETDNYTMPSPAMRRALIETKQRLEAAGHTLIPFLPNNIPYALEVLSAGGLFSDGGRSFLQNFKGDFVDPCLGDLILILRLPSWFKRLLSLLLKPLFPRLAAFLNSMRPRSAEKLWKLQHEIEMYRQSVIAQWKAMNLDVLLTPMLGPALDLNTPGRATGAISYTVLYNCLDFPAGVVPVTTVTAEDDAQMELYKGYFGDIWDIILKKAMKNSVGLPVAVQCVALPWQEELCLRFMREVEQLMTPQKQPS
Put plainly: Inhibition of recombinant rat FAAH preincubated for 3 hrs. Summed up:
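Recombinant FAAH (rFAAH) was preincubated with the inhibitor for 3 h before activity was measured. Results are reported as an apparent Ki in nM.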

Each structure is given as a SMILES string. pKi: −log10 of the molar value. A value given as a limit tells only on which side of the number the result lay.

For the molecule `N#Cc1cnn(C(=O)NCc2ccc(-c3ccccc3)cc2)c1`, the Retention_time in data set [1] stood at 3.897 min.
On the same count and under the same terms, to `CC(C)(C)OC(=O)N1CCCN(C(=O)n2cccn2)CC1` belongs 3.518 min; to `Cc1cnn(C(=O)N2CCCN(C(=O)OC(C)(C)C)CC2)c1`, 3.959 min.
In data set [1], `CC(C)(C)OC(=O)N1CCCN(C(=O)n2cc(C#N)cn2)CC1` displayed a Retention_time of 3.792 min.
Still for that read-out and setting: to `CN(CCN(C)C(=O)n1cccn1)C(=O)OC(C)(C)C` belongs 3.884 min.
In data set [1], `Cc1cnn(C(=O)N(C)CCN(C)C(=O)OC(C)(C)C)c1` came in with a Retention_time of 3.969 min.
On to `CN(CCN(C)C(=O)n1cc(C#N)cn1)C(=O)OC(C)(C)C`, for which the Retention_time in data set [1] is listed as 3.791 min.
As for `O=C(NCCCCc1ccccc1)n1cccn1`, in data set [2], the pKi was 6.54. The Retention_time in data set [1] was 3.955 min.
`Cc1cnn(C(=O)NCCCCc2ccccc2)c1`: in data set [2], the pKi is 6.26. Besides, the Retention_time in data set [1] is 3.713 min.
Consider `N#Cc1cnn(C(=O)NCCCCc2ccccc2)c1`, for which the pKi in data set [2] is 7.38. For the same molecule, the Retention_time in data set [1] is on record as 3.746 min.
As for `O=C(OCCCCc1ccccc1)n1cccn1`, the pKi in data set [2] is 6.15. The Retention_time in data set [1] was found to be 3.779 min.
On the same counts, the results for `Cc1cnn(C(=O)OCCCCc2ccccc2)c1` are less than 5.30 and 3.988 min.
In the case of `N#Cc1cnn(C(=O)OCCCCc2ccccc2)c1`, in data set [2], the pKi was 6.68. In data set [1], this molecule returned a Retention_time of 3.762 min.
For the molecule `O=C(CCCCCc1ccccc1)n1cccn1`, the pKi in data set [2] is less than 5.30. This molecule also displayed a Retention_time in data set [1] of 4.199 min.
As for `Cc1cnn(C(=O)CCCCCc2ccccc2)c1`, the pKi in data set [2] is less than 5.30. For the same molecule, the Retention_time in data set [1] is given as 4.2 min.
As for `N#Cc1cnn(C(=O)CCCCCc2ccccc2)c1`, the pKi in data set [2] was less than 5.30. In addition, the Retention_time in data set [1] is on record as 3.998 min.
As to `O=C(NCCCc1ccccc1)n1cccn1`, the Retention_time in data set [1] was found to be 3.989 min.
In the case of `Cc1cnn(C(=O)NCCCc2ccccc2)c1`, the Retention_time in data set [1] turned out to be 3.616 min.
`N#Cc1cnn(C(=O)NCCCc2ccccc2)c1` displayed a Retention_time in data set [1] of 3.915 min.
Regarding `O=C(OCCCc1ccccc1)n1cccn1`, in data set [1], the Retention_time was found to be 3.669 min.
Same read-out and setting: to `Cc1cnn(C(=O)OCCCc2ccccc2)c1` belongs 3.69 min; to `N#Cc1cnn(C(=O)OCCCc2ccccc2)c1`, 3.927 min.
`O=C(CCCCc1ccccc1)n1cccn1` displayed a Retention_time in data set [1] of 3.977 min.
For `Cc1cnn(C(=O)CCCCc2ccccc2)c1`, in data set [1], the Retention_time was 3.687 min.
Same read-out and setting: to `N#Cc1cnn(C(=O)CCCCc2ccccc2)c1` belongs 3.702 min; to `O=C(NCCCCCc1ccccc1)n1cccn1`, 4.011 min.
Molecule `Cc1cnn(C(=O)NCCCCCc2ccccc2)c1` displayed a Retention_time in data set [1] of 4.178 min.
Regarding `N#Cc1cnn(C(=O)NCCCCCc2ccccc2)c1`, in data set [1], the Retention_time is listed as 4.125 min.
In the case of `O=C(OCCCCCc1ccccc1)n1cccn1`, the Retention_time in data set [1] amounted to 4.159 min.
In data set [1], `Cc1cnn(C(=O)OCCCCCc2ccccc2)c1` returned a Retention_time of 4.104 min.
As for `N#Cc1cnn(C(=O)OCCCCCc2ccccc2)c1`, the Retention_time in data set [1] was found to be 4.274 min.
Same read-out and setting: to `O=C(NCc1ccc2ccccc2c1)n1cccn1` belongs 4.106 min; to `Cc1cnn(C(=O)NCc2ccc3ccccc3c2)c1`, 4.243 min; to `N#Cc1cnn(C(=O)NCc2ccc3ccccc3c2)c1`, 4.14 min.
In the case of `O=C(OCc1ccc2ccccc2c1)n1cccn1`, the Retention_time in data set [1] is listed as 4.008 min.
On the same count and under the same terms, to `Cc1cnn(C(=O)OCc2ccc3ccccc3c2)c1` belongs 3.998 min; to `N#Cc1cnn(C(=O)OCc2ccc3ccccc3c2)c1`, 3.689 min.
On the same count and under the same terms, to `O=C(Cc1ccc2ccccc2c1)n1cccn1` belongs 3.788 min; to `Cc1cnn(C(=O)Cc2ccc3ccccc3c2)c1`, 3.992 min.
With `N#Cc1cnn(C(=O)Cc2ccc3ccccc3c2)c1`, the Retention_time in data set [1] is on record as 3.906 min.
In turn, `O=C(NCc1ccc(-c2ccccc2)cc1)n1cccn1` showed a Retention_time in data set [1] of 3.944 min.
`Cc1cnn(C(=O)NCc2ccc(-c3ccccc3)cc2)c1` showed a Retention_time in data set [1] of 3.907 min.
With `O=C(OCc1ccc(-c2ccccc2)cc1)n1cccn1`, the Retention_time in data set [1] is 3.999 min.
In turn, `Cc1cnn(C(=O)OCc2ccc(-c3ccccc3)cc2)c1` showed a Retention_time in data set [1] of 4.102 min.
As for `N#Cc1cnn(C(=O)OCc2ccc(-c3ccccc3)cc2)c1`, in data set [1], the Retention_time is 4.103 min.
With `O=C(Cc1ccc(-c2ccccc2)cc1)n1cccn1`, the Retention_time in data set [1] came to 4.1 min.
Still for that read-out and setting: to `Cc1cnn(C(=O)Cc2ccc(-c3ccccc3)cc2)c1` belongs 3.467 min; to `N#Cc1cnn(C(=O)Cc2ccc(-c3ccccc3)cc2)c1`, 3.977 min; to `O=C(NCc1ccc(Oc2ccccc2)cc1)n1cccn1`, 3.987 min.
On the same count and under the same terms, to `Cc1cnn(C(=O)NCc2ccc(Oc3ccccc3)cc2)c1` belongs 3.992 min.
As for `N#Cc1cnn(C(=O)NCc2ccc(Oc3ccccc3)cc2)c1`, in data set [1], the Retention_time is 4.022 min.
In data set [1], `O=C(OCc1ccc(Oc2ccccc2)cc1)n1cccn1` returned a Retention_time of 3.989 min.
`Cc1cnn(C(=O)OCc2ccc(Oc3ccccc3)cc2)c1` came in with a Retention_time in data set [1] of 3.899 min.
Take `N#Cc1cnn(C(=O)OCc2ccc(Oc3ccccc3)cc2)c1`: the Retention_time in data set [1] is reported as 3.92 min.
Turning to `O=C(NCc1ccc(OCc2ccccc2)cc1)n1cccn1`, in data set [1], the Retention_time is recorded as 3.896 min.
`Cc1cnn(C(=O)NCc2ccc(OCc3ccccc3)cc2)c1` returned a Retention_time in data set [1] of 3.876 min.
The same measure, in the same setting: to `N#Cc1cnn(C(=O)NCc2ccc(OCc3ccccc3)cc2)c1` belongs 3.877 min.
`O=C(OCc1ccc(OCc2ccccc2)cc1)n1cccn1`: in data set [1], the Retention_time was determined as 3.905 min.
Regarding `Cc1cnn(C(=O)OCc2ccc(OCc3ccccc3)cc2)c1`, in data set [1], the Retention_time was 3.91 min.
`N#Cc1cnn(C(=O)OCc2ccc(OCc3ccccc3)cc2)c1` showed a Retention_time in data set [1] of 3.912 min.
On the same count and under the same terms, to `O=C(Nc1ccc2ccccc2c1)n1cccn1` belongs 3.895 min; to `Cc1cnn(C(=O)Nc2ccc3ccccc3c2)c1`, 3.9 min; to `N#Cc1cnn(C(=O)Nc2ccc3ccccc3c2)c1`, 3.965 min.
In the case of `O=C(Oc1ccc2ccccc2c1)n1cccn1`, in data set [1], the Retention_time is given as 3.96 min.
Same read-out and setting: to `Cc1cnn(C(=O)Oc2ccc3ccccc3c2)c1` belongs 3.954 min; to `N#Cc1cnn(C(=O)Oc2ccc3ccccc3c2)c1`, 3.9 min.
Still for that read-out and setting: to `Cc1ccc(CNC(=O)n2cccn2)cc1` belongs 4.104 min.
In data set [1], `Cc1ccc(CNC(=O)n2cc(C)cn2)cc1` displayed a Retention_time of 4.11 min.
As for `Cc1ccc(CNC(=O)n2cc(C#N)cn2)cc1`, the Retention_time in data set [1] turned out to be 3.97 min.
`Cc1ccc(COC(=O)n2cccn2)cc1` returned a Retention_time in data set [1] of 4.1 min.
`Cc1ccc(COC(=O)n2cc(C)cn2)cc1` displayed a Retention_time in data set [1] of 4.122 min.
Same read-out and setting: to `Cc1ccc(COC(=O)n2cc(C#N)cn2)cc1` belongs 3.988 min.
